Most compounds without a hit are left out; they make up all but 5.1% or so of the library.
STAT3 act-1 – increases IL-6 driven STAT3 reporter signal; U3A cells, IL-6 STAT3-luciferase reporter, luminescence; 100% = signal with IL-6 EC80 alone; activation (% of control), % at 5.6 µM; 190,000 compounds, 0.91% hits; AID 871;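 active = activation above the screen-wide mean of compound activation plus 3 SD, cut at about 130% in these data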;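 note: 0% = background luminescence of wells with medium and substrate only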
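Material: STAT3-luciferase reporter U3A cells; Probe or stimulus: IL-6 (33 ng/mL); Incubation: compound pre-incubation 1 h before IL-6, then 6 h stimulation at 37 °C; Technique: luminescence from STAT3-driven luciferase reporter; Evaluation: % activation versus median of IL-6-stimulated wells; Controls: IL-6-only high control.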
APP 5'UTR act – APP 5'UTR luciferase reporter activation; SH-SY5Y APP 5'UTR luciferase reporter, luminescence; zero percent = DMSO vehicle wells; activation, % at 2 µM; 190,000 compounds, 1% hits; AID 1276;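 active = activation above a set limit, based on mean plus 3 SD of controls, cut at about 140% in these data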
STAT1 inh – inhibitors of IFN-gamma induced STAT1 signaling; NIH 3T3 STAT1-luciferase reporter, luminescence; inhibition, % at 5.5 µM; 200,000 compounds, 0.35% hits; AID 920;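 active = inhibition above a set limit, the mean inhibition across all tested compounds plus 3 SD, cut at about 34% in these data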;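 note: 0% = IFN-gamma with DMSO and 100% = IFN-gamma with 300 µM nifuroxazide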
NF-kB expr up – raises NF-kB expression in human neuronal cells | NF-kB reporter expression; stronger effect = higher value | 190,000 compounds, 1.6% hits | fold change at 12.5 µM | AID 1239; in the data active = fold change above about 3.3
STAT3 blocker – reduces IL-6 driven STAT3 reporter signal. U3A cells, IL-6 STAT3-luciferase reporter, luminescence; host cell line lacks STAT1. inhibition, % at 5.5 µM. 190,000 compounds, 0.89% hits;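 active = inhibition above the mean inhibition across all screened compounds plus 3 SD, cut at about 44% in these data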;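 note: 0% = DMSO only wells and 100% = 100 µM nifuroxazide control wells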
STAT1 act-1 – activators of IFN-gamma induced STAT1 signaling; NIH 3T3 STAT1-luciferase reporter, luminescence; 100% = IFN-gamma alone, no compound; activation (% of control), % at 5.5 µM; 200,000 compounds, 2.6% hits; AID 932;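 active = activation above the screen-wide mean activation plus 3 SD, cut at about 130% in these data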;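 note: raw ratio to IFN-gamma control signal so 100% means no change and 0% no light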
STAT3 act-2 – STAT3 activation, confirmation assay; shares compounds with STAT3 act-1; U3A STAT3-luciferase reporter, IL-6 potentiation, luminescence; U3A cells lack STAT1; 100 means same as IL-6 alone; potentiation (% of control), % at 5.7 µM; 1,200 compounds, 64% hits;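 active = percent activation of the STAT3 luciferase reporter above a set limit taken from the earlier primary screen, cut at about 130% in these data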;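 note: 0% = background signal of medium plus substrate and 100% = median of IL-6 with DMSO wells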
NFkB act 2 – NF-kappaB activation in STAT3 activator counter-screen; 1,200 compounds, 11% hits; shares compounds with STAT3 act-1; human cells, NF-kappaB reporter activation; activation (% of control), % at 5.7 µM; in the data active = activation above about 120%;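 note: reporter induced by TNF-alpha stimulation; 100% = median of stimulated DMSO wells and 0% = no signal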
STAT1 act-2 – counter-screen for STAT3 activators: STAT1 activation. activation (% of control), % at 5.7 µM. 1,200 compounds, 13% hits. AID 1318. NIH 3T3 STAT1-luciferase reporter, IFN-gamma, luminescence. shares compounds with STAT3 act-1;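 active = activation above the solvent-only control well mean plus 3 SD, set per screening run, cut at about 120% in these data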;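 note: 100% = IFN-gamma with DMSO median signal so 100% means no change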
The depositor's hits bear a star; / = no result shown.

SMILES	STAT3 act-1	APP 5'UTR act	STAT1 inh	NF-kB expr up	STAT3 blocker	STAT1 act-1	STAT3 act-2	NFkB act 2	STAT1 act-2
COc1ccc(-c2cc(C(F)F)n3ncc(C(=O)Nc4cccc(S(=O)(=O)N5CCOCC5)c4)c3n2)cc1	95	5	-8	0.91	13	106	/	/	/
Clc1ccc(/C=C\c2nccc3c2[nH]c2ccccc23)cc1	148*	-5	-4	1.4	-59	103	145*	108	100
CCOC(=O)c1nc2ccccc2s1	146*	17	-22	2.3	-50	120	147*	116	134*
Nc1ccc(C2=Nc3cccc4cccc(c34)N2)cc1	158*	-1	-6	0.85	-71	105	163*	108	108
Clc1ncccc1-c1nnn(-c2ccccc2Br)n1	/	6	-21	1.7	/	121	/	/	/
C=CCOC(=O)C1=C[C@H](C2CC2)[C@@H](CCCO)[C@H](OCC)O1	/	1	7	1.1	/	95	/	/	/
CC(=O)Nc1ccccc1-c1nn[nH]n1	151*	-40	9	1	-56	92	142*	111	100
COc1ccc(Br)cc1C(=O)Nc1ccccc1-c1ccccc1	138*	2	4	0.85	-48	96	135*	102	96
O=C(c1cccc(C(F)(F)F)c1)c1c[nH]c(C(=O)NCCCN2CCOCC2)c1	104	25	2	0.99	2	97	/	/	/
Oc1cc2c(cc1O)C1c3ccc(O)c(O)c3OCC1(O)C2 (stereo not given)	/	8	-9	0.82	/	107	/	/	/
Cc1csc(NC(=O)Cc2coc3cc(C)c(C(C)C)cc23)n1	137*	3	5	0.7	-38	96	125	99	96
COc1ccc(NC(=O)Nc2ccc(Cc3ccncc3)cc2)cc1OC	93	9	-9	0.78	16	108	/	/	/
COc1ccccc1N=C(C)C1=C(O)CC(c2ccccc2)CC1=O (stereo not given)	148*	-92	-2	3.5*	-41	102	108	140*	105
COc1ccccc1NC(=O)COC(=O)/C=C/c1ccc2c(c1)OCO2	111	-3	-20	2	-3	116	/	/	/
O=C(O)CCNc1cc2ccccc2cc1C(=O)O	142*	-22	-1	1.1	-46	99	97	106	105
COc1cc(NC(=O)c2cc3ccccc3o2)c(OC)cc1Br	149*	0	0	1.1	-50	100	135*	101	102
COC(=O)c1cc2c(C)nn(-c3ccccc3)c2s1	158*	11	10	1.6	-61	91	139*	107	112
Cc1cccc(/C(N)=N/OC(=O)C23CC4CC(CC(C4)C2)C3)c1	83	80	5	0.69	24	95	/	/	/
COc1ccccc1C(=O)Nc1cc(Cl)ccc1O	151*	-10	8	1.4	-52	93	162*	109	114
Cc1csc(-c2coc3cc(O)cc(C)c3c2=O)n1	148*	38	-26	2.1	-52	124	160*	106	131*
Cc1ncoc1C(=O)N1CCc2c([nH]c3ccccc23)C1C1CCCCC1 (stereo not given)	140*	34	-13	1.6	-29	111	128	106	110
COc1ccccc1C(=O)NNC1=C(C(=O)C(F)(F)F)CCC1	150*	11	-4	0.44	-63	104	128	106	102
O=C(COc1ccc(Cl)cc1)Nc1ccc2c(c1)CCC2	97	29	12	1.2	6	89	/	/	/
O=C(NC(=S)Nc1ccccc1N1CCCC1)c1cccc(F)c1	152*	-1	6	1.2	-57	93	154*	105	89
C=CCn1c(COc2ccccc2F)nnc1SCC(=O)Nc1cc(C)on1	102	6	-4	0.96	2	102	/	/	/
SMILES	STAT3 act-1	APP 5'UTR act	STAT1 inh	NF-kB expr up	STAT3 blocker	STAT1 act-1	STAT3 act-2	NFkB act 2	STAT1 act-2
Cc1cc(C)n2nc(C(=O)NC3CCCc4ccccc43)nc2n1 (stereo not given)	107	31	-5	1.1	-7	104	/	/	/
Cc1cccc2nc(CSc3nc4[nH]ncc4c(=O)n3-c3ccccc3Cl)cc(=O)n12	136*	5	23	0.62	-30	79	152*	96	88
CC1=NN(c2ccc(Cl)cc2)C(=O)C1C(c1cccc(O)c1)c1c(C)[nH]n(-c2ccc(Cl)cc2)c1=O (stereo not given)	146*	/	0	1	-53	100	160*	103	104
CCOC(=O)C1=C(O)C(=O)N(Cc2cccnc2)C1c1ccc(OC)cc1 (stereo not given)	104	7	-10	1.1	0	108	/	/	/
COc1ccc(-c2nnc3n2N=C(C)CS3)cc1	93	-4	4	1.2	13	96	/	/	/
CCCn1c(N2CCN(CC(=O)c3c[nH]c4ccccc34)CC2)nc2c1c(=O)[nH]c(=O)n2C	147*	3	1	0.88	-53	99	139*	104	97
CCOC(=O)c1[nH]c2ccccc2c1NC(=O)Nc1ccc(OC)cc1	141*	6	13	1.1	-34	87	143*	107	96
CCn1c(=O)c(C(=O)NCCc2ccccc2)c(O)c2ccccc21	137*	8	-1	1.1	-38	101	134*	106	100
Clc1nnc(N/N=C/c2ccccc2)c2ccccc12	159*	95	-24	2.5	-60	122	163*	124*	163*
CC(=O)c1ccc(NC(=O)c2cc(Cl)sc2Cl)cc1	100	84	-24	1.9	-5	122	/	/	/
COc1cc(C2C(C#N)=C(N)Oc3cc4c(cc32)OCO4)cc(OC)c1OC (stereo not given)	147*	-93	11	3	-46	90	118	162*	107
CN(CC(=O)Nc1ccc(N2CCOCC2)cc1)C(=O)C1CCCC1	100	14	7	0.96	2	92	/	/	/
O=C(COC(=O)c1ccc(Br)o1)Nc1cccc(S(=O)(=O)N2CCCCCC2)c1	99	-6	7	0.85	8	94	/	/	/

Screening data (PubChem)
